From PubChem BioAssay
JMJD2C inh: inhibitors of human GASC-1 (JMJD2C) demethylase; GST-JMJD2C(1-420) H3K9me3 demethylation, DELFIA europium; 0.069% of 330,000 active; Q9H3R0; inhibition, % at 2.35 µM;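 active = more than half of a compound's replicate wells show inhibition beyond 50%, single wells judged on their own value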;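 also: signal counts dimethyl H3K9 product captured on neutravidin plate; 0% = median of DMSO wells and 100% = 0.3 times that DMSO median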
Cardio protect: protects H9c2 cardiomyocytes from peroxide injury. 0.63% of 360,000 active. AID 588492. H2O2 injury protection, ATPLite, 2 h. protection from H2O2 cell death, % at 20 µM;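 active = compounds giving at least 50% protection of heart cells from peroxide-induced death in the single-dose screen, raw or plate-pattern-corrected value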;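 also: 0% = DMSO wells with peroxide and 100% = DMSO wells without peroxide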
p-CIP stab down: compounds decreasing mouse p/CIP protein stability. decrease of EGFP signal, % at 10 µM. 0.01% of 290,000 active. Q05BA5. F442A p/CIP-EGFP cells, EGFP fluorescence, 16 h;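 active = EGFP signal decrease of at least 30% at 10 µM or well 3 SD below plate mean, unless failing retest; inactive = the rest, including hits failing retest or dose response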
T cruzi repl: blocks replication of Trypanosoma cruzi. T. cruzi beta-gal in NIH3T3, luminescence, 90 h. inhibition, % (concentration not given with the values). 1.4% of 300,000 active;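 active = mean inhibition across valid replicates above about 55%, limit read from the data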;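 also: signal also drops with host cell toxicity which is not excluded here; 0% = plate median of DMSO wells and 100% = zero luminescence signal; higher percent means less beta-gal luminescence so fewer parasites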
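Assay system: NIH/3T3 fibroblasts plus reporter T. cruzi. Amount: NIH/3T3 cells, 5,000 per well. Buffer or medium: DMEM, 2% fetal bovine serum. Doses: compound pinned at 50 nL/well, DMSO. Schedule: ≥90 h infection period, 3 h prior cell attachment. Signal: luminescent β-galactosidase signal after 60 min lysis. Read-out: parasite load inhibition, %.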
CTSL1 counter: cathepsin L1 inhibition, PFM18AAP counter-screen | 0.49% of 300,000 active | AID 1906 | inhibition, % at 5.96 µM | recombinant F. hepatica cathepsin L1, Z-Leu-Arg-MCA fluorescence;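 active = inhibition above the mean of all tested compounds plus 3 SD, set per screening campaign, cut at about 17% in these data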;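 also: 0% = plate median of test compound wells and 100% = 1 µM Z-Phe-Ala-diazomethylketone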
PP5 inh: inhibitors of human protein phosphatase 5 (PP5). purified PP5c, OMFP substrate fluorescence. P53041. 0.18% of 320,000 active. inhibition, % at 6.7 µM;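 active = inhibition above the campaign's mean inhibition across all tested compounds plus 3 SD, cut at about 9.5% in these data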;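 also: 0% = DMSO only and 100% = 100 µM cantharidin control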
* marks the source's active call; other numbers are inactive results; i = inactive; x = no result given. A selection: hits, their analogues and other compounds. The true share with any hit is near 2.4%.

SMILES | JMJD2C inh | Cardio protect | p-CIP stab down | T cruzi repl | CTSL1 counter | PP5 inh
COc1ccccc1C(=O)NC(CCSC)C(=O)OCC(=O)N1CCCC1=O (stereo not drawn) | 6.4 | 0.8 | x | x | x | 2.1
O=C(NC1CCCc2ccccc21)c1ccccc1OC(F)F (stereo not drawn) | 4.5 | 3.4 | -6.2 | -0.4 | -3.3 | 1.9
Cc1ccc(-c2nn3c(-c4ccco4)nnc3c3ccccc23)cc1S(=O)(=O)NCC1CCCO1 (stereo not drawn) | -30.6 | 54.7* | -4.9 | 35.1 | 1.6 | 1.6
O=C(Nc1ccc(-c2csc(-c3ccccc3)n2)cc1)c1ccccc1Cl | i | -9.3 | -4.8 | 61.9* | 1.9 | 2.4
Cc1cc(C)c(NC(=O)CN(C)C(=O)CCC(=O)c2ccc(C)s2)c(C)c1 | x | 5.2 | x | x | x | 1.4
COc1ccc(CN=C(C)c2c(C(F)(F)F)[nH]n(-c3nc4ccccc4s3)c2=O)cc1 | -0.3 | -6.2 | -10.2 | 4.5 | 17.7* | 1.2
CCCCCCCCCC[n+]1cccc2c3ccccc3ccc21 | -35.7 | -32.7 | 5.0 | 70.2* | x | x
Cn1nccc1C(=O)OCC(=O)Nc1ccccc1Cl | -16.5 | -0.1 | -1.6 | -14.2 | x | x
CCN(CC)c1nc2c3c(nc4c(c3c1C#N)CC(=O)N4c1ccc(Cl)cc1)NC(C)=N2 | -2.1 | 20.3 | -2.1 | -14.9 | 4.3 | 1.0
COc1ccc([N+](=O)[O-])cc1NC(=O)c1ccc(Br)s1 | -13.2 | -4.8 | 1.4 | 2.8 | 17.7* | -0.4
O=C(NCCc1ccccc1)c1ccccc1F | 4.9 | -4.5 | -17.0 | -1.3 | -1.3 | 1.9
Cc1cnc(C)c(Nc2nc(C(N)Cc3ccc(C(F)(F)F)cc3)cs2)n1 (stereo not drawn) | x | -11.5 | x | x | x | x
O=C1CN(C(=O)c2cccc(Br)c2)c2ccccc2N1 | 0.0 | -2.8 | 4.9 | -13.0 | 3.5 | 0.4
OC(CNCc1ccccc1)Cn1ccc2ccccc21 (stereo not drawn) | -2.6 | 14.9 | 2.6 | 2.1 | 0.8 | -3.0
COC(=O)c1cccc2c1NC(=O)C2=O | 6.3 | 1.0 | 1.3 | -9.9 | 17.0* | -0.2
Cc1ccccc1OCC(=O)NNC(=O)c1ccoc1C | -1.4 | -3.4 | x | x | x | 0.1
COc1ccc2cc(C(=O)C3CCCN(C(=O)C4=NN(C)C(=O)CC4)C3)ccc2c1 (stereo not drawn) | 16.1 | 3.2 | 3.1 | 0.7 | -3.9 | 0.8
O=C(Nc1cccc(-c2csc(Nc3cccc(C(F)(F)F)c3)n2)c1)c1ccccc1 | 16.1 | -12.7 | 2.7 | 32.4 | 1.7 | 4.9
CCC(C)N(C(=O)COC(=O)Cc1n[nH]c(=O)c2ccccc12)C1CCS(=O)(=O)C1 (stereo not drawn) | 3.2 | 59.5* | -4.5 | 4.7 | -3.0 | 1.0
CN(C)CCNC(=O)CNC(=S)N(Cc1ccccc1)Cc1cccnc1 | -2.4 | 1.3 | 4.4 | -0.8 | 0.3 | -1.4
O=C1C2C(c3ccccc3)CC=CC2[C@H](c2cccc([N+](=O)[O-])c2)N1Cc1ccccc1 (stereo partly drawn) | -6.1 | -1.6 | -3.9 | 56.1* | 5.7 | 3.1
CCn1c2ccccc2c2cc(NC(=O)c3cc(OC)c(OC)c(OC)c3)ccc21 | 15.2 | -3.2 | -29.2 | 56.6* | 0.9 | 7.6
O=C1C2C3CCC(O3)C2C(=O)N1c1cccc(O)c1 (stereo not drawn) | -7.3 | 7.0 | 2.4 | -10.3 | 0.6 | 2.3
Cc1cc(NC(=O)C23CC4CC(CC(C4)C2)C3)n[nH]1 | -11.1 | -4.5 | 3.1 | 0.1 | 19.7* | 1.4
c1ccc(Nc2ccccc2)cc1 | 0.9 | 0.8 | x | -1.0 | -0.2 | 0.8
COc1ccc(NC(=O)c2ccc([N+](=O)[O-])s2)c([N+](=O)[O-])c1 | -0.8 | 20.7 | -3.4 | 63.8* | 5.0 | 0.2
O=C(O)COc1ccc(/C=C/c2nc3ccc([N+](=O)[O-])cc3s2)cc1 | -3.2 | -7.4 | -4.5 | 56.5* | -0.6 | 1.5
Cc1cnccc1CN(C)Cc1cn(C)nc1-c1ccc(Oc2ccccc2)cc1 | 4.8 | -9.3 | -15.7 | 69.5* | 1.6 | 1.7
